Several values for one entry are separate records, joined by “and”; a condition that tells them apart may be missing. Identical values can stand only once. Like-named read-outs stand apart in the source and are kept apart here.
Experiments:
[1] = Critical micelle concentration by DPH fluorimetric method; assay type: physicochemical
In short: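 Fluorimetric CMC determination: 10 μL of 1 mM diphenylhexatriene (DPH) in tetrahydrofuran added to test detergent serially diluted in ECS (pH 7.45, HEPES-buffered saline with glucose). Excitation 358 nm, emission scanned 400–500 nm. CMC taken at the sharp rise in fluorescence as DPH enters micelles.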

[2] = POPC vesicles; cited from earlier work
[3] = test system: HEK 293A cells; assay: Ensemble whole cell patch clamp; assay type: cell-based; conditions: for change in membrane conductivity compared to ECS controls: 0.004 and 0.04 mM SDS, 0.0001 and 0.001 mM CTAB; for concentration at which increased membrane permeability is induced: current change 900 s after exposure, superfusion
[4] = test system: HEK 293A cells; assay: Quiescent partitioning experiment with trypan blue assay; assay type: cell-based; conditions: range from error estimate
In short: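 Cationic detergent only. HEK 293A cells in ECS were pretreated 15 min with graded detergent concentrations as in the patch-clamp partitioning protocol. Trypan blue exclusion, not patch clamp, served as the membrane-permeability marker. Onset concentration was plotted against cellular lipid concentration and fitted linearly (slope Rb, intercept Dw). K was derived from R and Dw and reported as a range.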

[5] = test system: HEK 293A cells; assay type: cell-based; conditions: for Dw ± standard error (detergent in water, intercept): quiescent, onset of increased permeability; for partition constant K [lower bound, upper bound]: range from error in Rb and intercept
In short: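 HEK 293A cells (passages 12–17) detached with detachin, rested in serum-free medium, then 1.5, 5, 10 or 15 million cells in ECS incubated 15 min with graded detergent. Cells were pelleted at 1000 rpm, resuspended in ECS and patched on an IonFlux 16 ensemble whole-cell system with K-aspartate intracellular solution. Time-averaged current over the first 4 min served as the permeability read-out. Detergent giving a 1 nA rise ×15 estimated the onset. Onset concentration vs lipid concentration was fitted linearly: slope Rb, intercept Dw.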

[6] = test system: HEK293A cells; assay: XTT assay; assay type: cell-based; conditions: 20 min
In short: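 HEK293A cells were seeded at 100000 cells/well and incubated overnight at 37 °C, 5% CO2. Cells were exposed 20 min to test compound in ECS, or to ECS alone, then the supernatant was replaced with PBS. XTT reagent (solution A:B, 50:1) was added and incubated 2 h at 37 °C. A490 minus A690 was read, and % viability was expressed relative to ECS-treated cells.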

[7] = test system: HEK 293A cells; assay type: cell-based; conditions: for reversal of increased conductivity at end of experiment (600 s): 0.2 mM SDS 30 s exposure, 0.1 mM CTAB 10 s, 0.137 mM ORB 10 s; for reversibility of increased permeability induced within 10 s of exposure: 0.2 mM SDS, 0.1 mM CTAB, 0.137 mM ORB, 15 min after exposure
In short: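 IonFlux 16 whole-cell patch clamp of HEK 293A cells in ECS at sub-solubilising test concentrations, applied for 10, 30 or 300 s. Exposure was followed by ECS perfusion for 900 s. Membrane current was tracked for reversal. Controls were ECS alone or ECS + 5% DMSO, the vehicle for the rhodamine lipid probe.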

[8] = test system: HEK 293A cells; assay: Fluorescence microscopy of patched cells; assay type: cell-based; conditions: ORB at all three concentrations, 10 min
[9] = POPC/POPG vesicles; cited from earlier work
[10] = depending on size, composition of vesicles and temperature; cited from earlier work
[11] = 0.004–0.04 mM SDS, 0.0001–0.001 mM CTAB
[12] = 0.2 and 2 mM SDS, 0.1, 1 and 10 mM CTAB, 0.035, 0.14 and […] ORB
[13] = 2 mM SDS, 1 and 10 mM CTAB, 1.37 mM ORB
[14] = 0.004–0.2 mM SDS, 0.001–0.1 mM CTAB, 0.0137–0.137 mM ORB

| SMILES | critical micelle concentration (CMC) in ECS [1] | CMC in water [1] [mM] | partition constant K [2] [M^–1] | time of onset of current increase after compound release ([3]; 0.2 mM SDS, 0.1 mM CTAB) | group of current traces ([3]; 0.2 mM SDS, 0.1–10 mM CTAB) | time of onset of current increase after compound release ([3]; 2 mM SDS, 1 mM CTAB) [s] | change in membrane conductivity compared to ECS controls [3] | group of current traces [3, 11] | change in membrane current compared to ECS controls [3, 12] | concentration at which increased membrane permeability is induced [3] [µM] | Dw ± standard error (detergent in water, intercept) [5] | partition constant K [lower bound, upper bound] [5] | metabolic activity of exposed cells (XTT) [6, 13] | metabolic activity of exposed cells (XTT) [6, 14] | reversal of increased conductivity at end of experiment (600 s) [7] | reversibility of increased permeability induced within 10 s of exposure [7] | other results |
| --- | --- | --- | --- | --- | --- | --- | --- | --- | --- | --- | --- | --- | --- | --- | --- | --- | --- |
| CCCCCCCCCCCCCCCC[N+](C)(C)C [CTAB, cetyltrimethylammonium bromide] | 0.03 to 0.06 mM and ~0.06 mM | 1 to 2 | 350000 | 2 to 3 s and 1 to 3 s | 2 | 1 | did not cause a change in conductance | 1 | rapid increase in membrane current | 10 | 4.2 ± 2.8 | 29000–476000 M^–1 | reduced metabolic activity | do not show a loss in metabolic activity | not reversed | not reversible for over 15 min | current eventually reached as fraction of open channel current ([3]; 0.01 mM CTAB): 1/3; change in membrane current compared to ECS controls ([3]; 0.01 mM CTAB (below CMC)): slow increase in current; time of onset of current increase after compound release ([3]; 10 mM CTAB): 1 s; partition constant K range (trypan blue assay) [4]: 37000 to 67000 M^–1 |
| CCCCCCCCCCCCCCCCCCOC(=O)c1ccccc1-c1c2ccc(=[N+](CC)CC)cc-2oc2cc(N(CC)CC)ccc12.[Cl-] [ORB, octadecyl rhodamine B] |  |  |  |  |  |  |  |  | increased the membrane current significantly |  | 7.3 ± 3.1 | 24000–99000 M^–1 | reduced metabolic activity | do not show a loss in metabolic activity | not reversed | not reversible for over 15 min | state of cells after ORB exposure (ORB fluorescence) [8]: fluorescent and intact; change in membrane current compared to controls ([3]; 0.014 (0.0137) mM ORB): significantly different from the ECS control but not 0.007 mM ORB |
| CCCCCCCCCCCCOS(=O)(=O)[O-].[Na+] [SDS, sodium dodecyl sulfate] | 0.8 to 1 mM and ~0.8 mM | 6 to 8 | 33000 | 2 to 3 s | 2 | 1 | does not result in an increase in conductivity | 1 | initial sharp increase in current | 200 | 29 ± 10 | 16300–39200 M^–1 | reduced metabolic activity | do not show a loss in metabolic activity | not reversed | not reversible for over 15 min | partition constant K [9]: 37000 M^–1; duration of initial change in current ([3]; 0.2 mM SDS): 3 to 4 s; duration of subsequent slow current increase ([3]; 0.2 mM SDS): 67 ± 25 s; current reached at the end of 15 min ([3]; 0.2 mM SDS, total current of 20 cells): ~50 nA; final current level ([3]; 2 mM SDS): eventually reached open channel current levels; group of current traces ([3]; 2 mM SDS): 3; time to reach open channel current ([3]; 2 mM SDS, except one trace that took 871 s): 120 ± 61 s; time within which large and sudden increase in conductivity occurs ([3]; 0.2 and 2 mM SDS): 1 to 3 s; partition constant K [10]: 12500 to 70000 M^–1 |
